# The source made the active and inactive calls. No cut-off for these calls is given here.
# Assays:
# [1] = Cytotoxicity against human HuH7 cells assessed as cell viability at > 200 ug/ml after 2 days by [3H]thymidine incorporation assay; format: cell-based; settings: huh-7, 48 h
# Proteus vulgaris = assay: Antibacterial activity against Proteus vulgaris at 100 ug/ml after 16 to 20 hrs by broth microdilution method; format: functional, organism-based
# [2] = system: Mycobacterium tuberculosis; assay: Antitubercular activity against Mycobacterium tuberculosis H37Ra at 10 ug/ml after 6 days by microplate alamar blue assay; format: functional; settings: 144 h
# Outline: (§1)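 MABA run in 7H9GC medium, with drug diluted from DMSO stocks made at 100× the highest final concentration. Final levels were 100, 50, 10, 5, 2.5 and 1 μg/mL in triplicate, and the experiment was done three times. Inoculum was 2.5 × 10⁵ CFU/mL final. Alamar Blue plus Tween-80 was added once bacteria-only control wells turned pink, from day 6 on, and plates were read visually and by fluorescence after 24 h. Visual MIC is the lowest concentration preventing the blue-to-pink change. Mean percent inhibition was taken relative to bacteria-only and medium-only wells.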
# [3] = system: Staphylococcus epidermidis; assay: Antibacterial activity against Staphylococcus epidermidis at 100 ug/ml after 16 to 20 hrs by broth microdilution method; format: functional, organism-based
# [4] = system: Mycobacterium tuberculosis; assay: Antitubercular activity against Mycobacterium tuberculosis H37Ra after 6 days by microplate alamar blue assay; format: functional; settings: 144 h; outline: as §1
# Salmonella typhimurium = assay: Antibacterial activity against Salmonella Typhimurium at 100 ug/ml after 16 to 20 hrs by broth microdilution method; format: functional, organism-based; settings: Salmonella enterica subsp. enterica serovar Typhimurium
# Streptococcus pyogenes [5] = assay: Antibacterial activity against Streptococcus pyogenes at 100 ug/ml after 16 to 20 hrs by broth microdilution method; format: functional, organism-based
# [6] = system: Mycobacterium tuberculosis; assay: Antitubercular activity against Mycobacterium tuberculosis H37Ra at 1 ug/ml after 6 days by microplate alamar blue assay; format: functional; settings: 144 h; outline: as §1
# Pseudomonas aeruginosa = assay: Antibacterial activity against Pseudomonas aeruginosa at 100 ug/ml after 16 to 20 hrs by broth microdilution method; format: functional, organism-based
# [7] = system: Mycobacterium tuberculosis; assay: Antitubercular activity against Mycobacterium tuberculosis H37Ra at 50 ug/ml after 6 days by microplate alamar blue assay; format: functional; settings: 144 h; outline: as §1
# Bacillus subtilis = assay: Antibacterial activity against Bacillus subtilis at 100 ug/ml after 16 to 20 hrs by broth microdilution method; format: functional, organism-based
# Staphylococcus aureus [8] = assay: Antibacterial activity against Staphylococcus aureus at 100 ug/ml after 16 to 20 hrs by broth microdilution method; format: functional, organism-based
# Escherichia coli = assay: Antibacterial activity against Escherichia coli at 100 ug/ml after 16 to 20 hrs by broth microdilution method; format: functional, organism-based
# Enterococcus faecalis [9] = assay: Antibacterial activity against Enterococcus faecalis at 100 ug/ml after 16 to 20 hrs by broth microdilution method; format: functional, organism-based
# Streptococcus pneumoniae = assay: Antibacterial activity against Streptococcus pneumoniae at 100 ug/ml after 16 to 20 hrs by broth microdilution method; format: functional, organism-based
# Listeria monocytogenes [10] = assay: Antibacterial activity against Listeria monocytogenes at 100 ug/ml after 16 to 20 hrs by broth microdilution method; format: functional, organism-based
# [11] = system: Mycobacterium tuberculosis; assay: Antitubercular activity against Mycobacterium tuberculosis H37Ra at 100 ug/ml after 6 days by microplate alamar blue assay; format: functional; settings: 144 h; outline: as §1
# [12] = Cytotoxicity against human HuH7 cells assessed as cell viability at 200 ug/ml after 2 days by XTT assay; format: cell-based; settings: huh-7, 48 h
# Outline: (§2)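 Huh-7 cells seeded at 1 × 10⁵ cells/well and left to attach 6-8 h. Medium then replaced with compound at 200, 100, 50, 10 or 1 μg/mL, with a DMSO control, and incubated 2 days at 37 °C. Viability by XTT, absorbance read at 450-500 nm.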
# Listeria monocytogenes [13] = assay: Antibacterial activity against Listeria monocytogenes after 16 to 20 hrs by broth microdilution method; format: functional
# Outline: (§3)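 Broth microdilution MIC. Exponentially growing bacteria diluted in sterile liquid medium to a final inoculum of 1 × 10⁴ CFU/mL, cultured with serial compound dilutions for 16-20 h. MIC taken as the lowest inhibitory concentration.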
# Staphylococcus aureus [14] = assay: Antibacterial activity against Staphylococcus aureus after 16 to 20 hrs by broth microdilution method; format: functional; outline: as §3
# Enterococcus faecalis [15] = assay: Antibacterial activity against Enterococcus faecalis after 16 to 20 hrs by broth microdilution method; format: functional; outline: as §3
# [16] = system: Staphylococcus epidermidis; assay: Antibacterial activity against Staphylococcus epidermidis after 16 to 20 hrs by broth microdilution method; format: functional; outline: as §3
# Streptococcus pyogenes [17] = assay: Antibacterial activity against Streptococcus pyogenes after 16 to 20 hrs by broth microdilution method; format: functional; outline: as §3
# [18] = system: Mycobacterium tuberculosis; assay: Antitubercular activity against Mycobacterium tuberculosis H37Ra at 2.5 to 5 ug/ml after 6 days by microplate alamar blue assay; format: functional; outline: as §1
# [19] = system: Mycobacterium tuberculosis; assay: Antitubercular activity against Mycobacterium tuberculosis H37Ra at 5 ug/ml after 6 days by microplate alamar blue assay; format: functional; settings: 144 h; outline: as §1
# [20] = Cytotoxicity against human HuH7 cells assessed as cell viability after 2 days by XTT assay; format: cell-based, Huh-7; settings: for CC50 at 48 h: HuH7 cells; outline: as §2
# [21] = system: Mycobacterium tuberculosis; assay: Antitubercular activity against Mycobacterium tuberculosis H37Ra infected in BALB/c mouse assessed as reduction of CFU counts in lungs at 50 mg/kg, ip administered 5 days after infection for 25 days measured after 3 days last dose; format: functional, organism-based; parameters: dose 50 mg/kg
# Outline: (§4)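 Female BALB/c mice, 5–6 weeks old, were infected iv via the tail vein with about 2.5 × 10⁵ CFU of H37Ra in PBS, 5 per group. From day 5, drug was given ip at 50 mg/kg, 5 days/week, for 25 treatment days, in 10% DMSO–saline or poly(ethylene glycol) methyl ether. Controls received diluent only. Three days after the last dose, lung, liver and spleen homogenates were plated on 7H11 agar at 37 °C for up to 4 weeks. Colony counts were done blinded.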
# Mus musculus = assay: Toxicity in Mycobacterium tuberculosis H37Ra infected in BALB/c mouse assessed as adverse effect at 50 mg/kg, ip administered 5 days after infection for 25 days; format: organism-based; parameters: dose 50 mg/kg, route intraperitoneal; settings: in vivo
# Outline: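 BALB/c mice infected with H37Ra were given 50 mg/kg ip in 10% DMSO–saline from day 5 post-infection, 5 days/week, over 25 treatment days. They were monitored for weight loss and behavioural changes and examined by gross necropsy after euthanasia.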
# [22] = system: Mycobacterium tuberculosis; assay: Antitubercular activity against Mycobacterium tuberculosis H37Ra infected in BALB/c mouse assessed as reduction of CFU counts in spleen at 50 mg/kg, ip administered 5 days after infection for 25 days measured after 3 days last dose; format: functional, organism-based; parameters: dose 50 mg/kg; outline: as §4
# [23] = system: Mycobacterium tuberculosis; assay: Antitubercular activity against Mycobacterium tuberculosis H37Ra infected in BALB/c mouse assessed as reduction of CFU counts in liver at 50 mg/kg, ip administered 5 days after infection for 25 days measured after 3 days last dose; format: functional, organism-based; parameters: dose 50 mg/kg; outline: as §4
Structure (SMILES),Activity [1],Activity (Proteus vulgaris),inhibition at 10 µg/mL [2] [%],Activity [3],MIC50 [4] [µg/mL],Activity (Salmonella typhimurium),Activity (Streptococcus pyogenes [5]),inhibition at 1 µg/mL [6] [%],Activity (Pseudomonas aeruginosa),inhibition at 50 µg/mL [7] [%],Activity (Bacillus subtilis),Activity (Staphylococcus aureus [8]),Activity (Escherichia coli),Activity (Enterococcus faecalis [9]),Activity (Streptococcus pneumoniae),Activity (Listeria monocytogenes [10]),inhibition at 100 µg/mL [11] [%],Activity [12],inhibition at 5 µg/mL [19] [%],CC50 at 48 h [20] [µg/mL],also measured
C(C#Cc1ccccn1)#Cc1ccccn1,Non-toxic,inactive,100,inactive,< 1,inactive,inactive,80,inactive,100,inactive,inactive,inactive,inactive,inactive,inactive,100,Non-toxic,,,
CCCCCC#Cc1c[nH]c(=O)[nH]c1=O,,inactive,,,,inactive,,,inactive,,inactive,,inactive,,inactive,,,,,,MIC90 (Listeria monocytogenes [13]): 50 µg/mL; MIC90 (Staphylococcus aureus [14]): 50 µg/mL; MIC90 (Enterococcus faecalis [15]): 50 µg/mL; MIC90 [16]: 10 µg/mL; MIC90 (Streptococcus pyogenes [17]): 50 µg/mL
O=c1[nH]c(=O)n([C@H]2C[C@H](O)[C@@H](CO)O2)cc1C#Cc1ccccn1,Non-toxic,inactive,68,inactive,2.5,inactive,inactive,,inactive,78,inactive,inactive,inactive,inactive,inactive,inactive,90,Non-toxic,,,inhibition (INH) [18]: 50%
CCCCCc1ccc(C#Cc2c[nH]c(=O)[nH]c2=O)cc1,Non-toxic,inactive,50,inactive,10,inactive,inactive,,inactive,50,inactive,inactive,inactive,inactive,inactive,inactive,90,Non-toxic,0,> 100,
O=c1[nH]cc(C#Cc2ccccn2)c(=O)[nH]1,Non-toxic,inactive,60,inactive,5,inactive,inactive,,inactive,70,inactive,inactive,inactive,inactive,inactive,inactive,90,Non-toxic,50,> 100,Activity [21]: Active; Activity (Mus musculus): Non-toxic; Activity [22]: Active; Activity [23]: Active
CO[C@H]1/C=C/O[C@@]2(C)Oc3c(C)c(O)c4c(O)c(c(/C=N/N5CCN(C)CC5)c(O)c4c3C2=O)NC(=O)/C(C)=C\C=C\[C@H](C)[C@H](O)[C@@H](C)[C@@H](O)[C@@H](C)[C@H](OC(C)=O)[C@@H]1C [RIFAMPIN],,,,,< 1,,,100,,,,,,,,,,,,,
NNC(=O)c1ccncc1 [ISONIAZID],,,,,< 1,,,100,,,,,,,,,,,,,
CCCc1ccc(C#Cc2c[nH]c(=O)[nH]c2=O)cc1,Non-toxic,inactive,55,inactive,< 10,inactive,inactive,,inactive,55,inactive,inactive,inactive,inactive,inactive,inactive,90,Non-toxic,0,> 100,
Nc1nc(=O)n([C@H]2C[C@H](O)[C@@H](CO)O2)cc1C#Cc1ccccn1,Non-toxic,inactive,70,inactive,2.5,inactive,inactive,,inactive,90,inactive,inactive,inactive,inactive,inactive,inactive,90,Non-toxic,,,"Activity ([20]; huh-7, 48 h): Non-toxic; Activity [21]: Active; inhibition (INH) [18]: 50%; Activity (Mus musculus): Non-toxic; Activity [22]: Active; Activity [23]: Active"
N[C@@H]1CONC1=O [CYCLOSERINE],,,67,,5,,,,,,,,,,,,,,50,,Activity [21]: Active; Activity [22]: Active; Activity [23]: Active
